Key:
[1] = Selectivity index, ratio of ED50 for human KB cells to IC50 for Plasmodium falciparum W2; assay type: functional
How it was run: (§1)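 Selectivity index computed as ED50 in KB cells (SRB survival assay) divided by IC50 against the P. falciparum clone from [3H]hypoxanthine incorporation, both fitted by nonlinear regression.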

[2] = Cytotoxicity against human KB cells by SRB assay; assay type: cell-based; conditions: read-out: ED50 (the source's name)
How it was run: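 Human oral epidermoid carcinoma KB cells stained with sulforhodamine B; ED50 from nonlinear regression of percent survival against compound concentration. ED50 of 50 µM or above taken as noncytotoxic; extract values in µg/mL.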

Plasmodium falciparum [3] = assay: Antimalarial activity against Plasmodium falciparum D6 by [3H]hypoxanthine uptake; assay type: functional, organism-based
How it was run: (§2)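 Cultured P. falciparum clones tested, parasite-specific [3H]hypoxanthine incorporation measured; zero-drug wells set as 100% incorporation. IC50 (50% inhibition of incorporation) fitted by nonlinear regression; pure compounds with IC50 < 10 µg/mL counted as active. Extract values expressed in µg/mL.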

Plasmodium falciparum [4] = assay: Antimalarial activity against Plasmodium falciparum W2 by [3H]hypoxanthine uptake; assay type: functional, organism-based; how it was run: as §2
[5] = Selectivity index, ratio of ED50 for human KB cells to IC50 for Plasmodium falciparum D6; assay type: functional; how it was run: as §1

Row | Compound | IC50 (Plasmodium falciparum [3]) [µM] | IC50 (Plasmodium falciparum [4]) [µM] | Selectivity Index [1] | CC50 [2] [µM] | Selectivity Index [5]
1 | CC(C)(O)[C@@H]1CC[C@]2(C)CC[C@]3(C)[C@H](CC[C@@H]4[C@@]5(C)CC[C@@H](O)C(C)(C)[C@@H]5CC[C@]43C)[C@@H]12 | 19.8 | 19.1 | >4.7 | > 90 | >4.5
2 | CC1(C)CC[C@]2(C(=O)O)CC[C@]3(C)C(=CC[C@@H]4[C@@]5(C)C[C@@H](O)[C@H](O)C(C)(C)[C@@H]5CC[C@]43C)[C@@H]2C1 [MASLINIC ACID] | 21.1 | 8.6 | 5.9 | 51.5 | 2.4
3 | COC1=CC(=O)C=C(OC)C1(O)CC(C)=O | 42.2 | 23 | 7.3 | 169 | 4
4 | CCN(CC)CCCC(C)Nc1ccnc2cc(Cl)ccc12 (stereo unspecified) [CHLOROQUINE] | – | – | – | 30.8 | –

Continued, in another order:

Row | IC50 (Plasmodium falciparum [3]) [µM] | IC50 (Plasmodium falciparum [4]) [µM] | Compound | Selectivity Index [1] | CC50 [2] [µM] | Selectivity Index [5]
5 | 21.2 | 18.4 | COc1cc([C@@H]2Oc3cc(/C=C/CO)cc(OC)c3O[C@H]2CO)cc(OC)c1O [NITIDANIN] | >5.4 | > 99 | >4.6
6 | 11.2 | 5.5 | COc1cc([C@@H]2Oc3cc4ccc(=O)oc4cc3O[C@H]2CO)cc(O)c1O [GREWIN] | >19.7 | > 108 | >9.6
